Assay results published in ChEMBL document CHEMBL1140076, “Discovery and labeling of high-affinity 3,4-diarylpyrazolines as candidate radioligands for in vivo imaging of cannabinoid subtype-1 (CB1) receptors” (J Med Chem, 2008).

Experiments:
[1] = test system: Brain; assay: Biodistribution in 1 mg/kg, iv N-(4-fluorobenzyl)-4-(3-(piperidin-1-yl)-1H-indol-1-ylsulfonyl)benzamide pretreated cynomolgus monkey brain assessed as standardized uptake value at […], iv after 15 mins; type: ADME, organism-based, Macaca fascicularis; design: dose 1 mg/kg, route intravenous; conditions: in vivo, 0.25 h
[2] = test system: Pons; assay: Biodistribution in cynomolgus monkey brain pons assessed as standardized uptake value at 78 GBq/umol, iv after 90 mins; type: ADME, organism-based, Macaca fascicularis; conditions: in vivo, 1.5 h
Procedure, shortened: (§1)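 Anesthetized cynomolgus monkeys (3.4, 4.8 kg; ketamine/xylazine i.m., head in stereotactic frame). [11C] radioligand given as i.v. bolus over about 5 s: 56–100 MBq, 0.33–0.81 µg carrier. Brain scanned on ECAT EXACT HR for 93 min. Regions defined on a monkey brain atlas. Decay-corrected activity expressed as %SUV (% injected activity per g tissue × body weight).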

[3] = test system: Pons; assay: Biodistribution in cynomolgus monkey brain pons assessed as standardized uptake value at 78 GBq/umol, iv after 24 mins; type: ADME, organism-based, Macaca fascicularis; conditions: in vivo, 0.4 h; procedure, shortened: as §1
[4] = test system: Brain; assay: Biodistribution in 1 mg/kg, iv N-(4-fluorobenzyl)-4-(3-(piperidin-1-yl)-1H-indol-1-ylsulfonyl)benzamide pretreated cynomolgus monkey brain assessed as standardized uptake value at […], iv after 90 mins; type: ADME, organism-based, Macaca fascicularis; design: dose 1 mg/kg, route intravenous; conditions: in vivo, 1.5 h
[5] = Biodistribution in cynomolgus monkey brain striatum assessed as standardized uptake value at 78 GBq/umol, iv after 30 mins; type: ADME, organism-based, Macaca fascicularis; conditions: in vivo, 0.5 h; procedure, shortened: as §1
[6] = Biodistribution in cynomolgus monkey brain striatum assessed as standardized uptake value at 78 GBq/umol, iv after 90 mins; type: ADME, organism-based, Macaca fascicularis; conditions: in vivo, 1.5 h; procedure, shortened: as §1
[7] = molecular target: Histamine H3 receptor (Homo sapiens, UniProt Q9Y5N1); assay: Displacement of [3H]alpha methyl histamine from human cloned histamine H3 receptor
Chain of Histamine H3 receptor (Q9Y5N1 whole entry): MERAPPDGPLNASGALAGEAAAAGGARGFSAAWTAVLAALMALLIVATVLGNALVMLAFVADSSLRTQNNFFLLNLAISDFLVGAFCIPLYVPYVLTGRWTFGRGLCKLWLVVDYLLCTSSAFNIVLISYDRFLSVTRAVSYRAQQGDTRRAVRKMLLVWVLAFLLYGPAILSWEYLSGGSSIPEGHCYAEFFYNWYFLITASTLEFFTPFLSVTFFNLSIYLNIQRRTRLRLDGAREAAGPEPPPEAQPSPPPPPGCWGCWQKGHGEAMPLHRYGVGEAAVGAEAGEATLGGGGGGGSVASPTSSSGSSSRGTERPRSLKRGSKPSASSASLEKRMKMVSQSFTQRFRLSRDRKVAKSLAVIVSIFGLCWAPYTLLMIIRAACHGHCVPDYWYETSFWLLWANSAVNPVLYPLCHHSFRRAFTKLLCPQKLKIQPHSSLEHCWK

[8] = molecular target: 5-hydroxytryptamine receptor 2A (Homo sapiens, UniProt P28223); assay: Displacement of [3H]ketanserin from human cloned 5HT2A receptor
Chain of 5-hydroxytryptamine receptor 2A (P28223 whole entry): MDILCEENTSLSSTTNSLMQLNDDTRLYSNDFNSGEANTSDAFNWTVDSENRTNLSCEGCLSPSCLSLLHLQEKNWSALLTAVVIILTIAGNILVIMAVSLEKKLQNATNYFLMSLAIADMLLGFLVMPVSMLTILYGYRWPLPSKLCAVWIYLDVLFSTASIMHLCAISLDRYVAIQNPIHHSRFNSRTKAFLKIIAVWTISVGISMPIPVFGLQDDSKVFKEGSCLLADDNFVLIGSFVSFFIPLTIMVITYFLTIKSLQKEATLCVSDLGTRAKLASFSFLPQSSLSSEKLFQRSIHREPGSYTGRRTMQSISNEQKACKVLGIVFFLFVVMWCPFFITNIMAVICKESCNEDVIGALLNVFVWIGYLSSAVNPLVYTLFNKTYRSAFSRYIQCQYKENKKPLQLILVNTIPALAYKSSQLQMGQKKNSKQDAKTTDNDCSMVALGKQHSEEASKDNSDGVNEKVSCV

[9] = molecular target: Cannabinoid receptor 1 (Homo sapiens, UniProt P21554); assay: Binding affinity to human CB1 receptor by [35S]GTPgammaS binding assay; type: functional
Chain of Cannabinoid receptor 1 (P21554 whole entry): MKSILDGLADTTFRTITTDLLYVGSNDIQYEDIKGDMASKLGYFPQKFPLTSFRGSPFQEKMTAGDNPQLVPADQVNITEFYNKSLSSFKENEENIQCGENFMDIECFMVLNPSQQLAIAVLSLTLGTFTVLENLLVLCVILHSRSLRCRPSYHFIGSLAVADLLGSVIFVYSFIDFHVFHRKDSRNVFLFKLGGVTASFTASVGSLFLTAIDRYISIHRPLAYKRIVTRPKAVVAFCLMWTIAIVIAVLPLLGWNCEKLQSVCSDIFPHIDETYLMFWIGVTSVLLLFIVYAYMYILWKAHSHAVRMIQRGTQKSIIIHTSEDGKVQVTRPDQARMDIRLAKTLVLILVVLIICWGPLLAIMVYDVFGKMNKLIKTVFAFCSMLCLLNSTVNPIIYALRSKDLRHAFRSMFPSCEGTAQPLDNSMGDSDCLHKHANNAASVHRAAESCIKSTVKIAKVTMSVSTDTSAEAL

[10] = molecular target: Histamine H2 receptor (Homo sapiens, UniProt P25021); assay: Displacement of [3H]tiotidine from human cloned histamine H2 receptor
Chain of Histamine H2 receptor (P25021 whole entry): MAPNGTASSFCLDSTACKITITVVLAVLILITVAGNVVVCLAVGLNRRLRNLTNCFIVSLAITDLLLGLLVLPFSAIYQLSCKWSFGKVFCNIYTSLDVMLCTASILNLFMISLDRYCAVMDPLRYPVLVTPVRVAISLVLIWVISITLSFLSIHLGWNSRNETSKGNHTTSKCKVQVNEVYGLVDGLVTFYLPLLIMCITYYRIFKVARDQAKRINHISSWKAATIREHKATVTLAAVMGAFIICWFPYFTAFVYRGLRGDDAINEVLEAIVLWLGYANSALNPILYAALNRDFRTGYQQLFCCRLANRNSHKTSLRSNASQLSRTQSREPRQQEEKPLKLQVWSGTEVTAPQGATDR

[11] = molecular target: Cannabinoid receptor 2 (Homo sapiens, UniProt P34972); assay: Binding affinity to human CB2 receptor by [35S]GTPgammaS binding assay; type: functional
Chain of Cannabinoid receptor 2 (P34972 whole entry): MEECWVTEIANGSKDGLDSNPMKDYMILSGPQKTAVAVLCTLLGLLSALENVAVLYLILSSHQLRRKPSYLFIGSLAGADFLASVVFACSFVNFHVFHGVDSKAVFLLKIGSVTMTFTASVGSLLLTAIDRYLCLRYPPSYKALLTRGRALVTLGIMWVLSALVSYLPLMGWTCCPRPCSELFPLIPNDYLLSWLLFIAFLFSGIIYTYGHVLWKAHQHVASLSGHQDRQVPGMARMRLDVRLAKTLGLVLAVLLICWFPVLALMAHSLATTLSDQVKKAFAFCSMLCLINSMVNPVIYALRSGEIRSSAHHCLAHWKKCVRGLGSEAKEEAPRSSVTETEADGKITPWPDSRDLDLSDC
Procedure, shortened: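 Recombinant human CB2 membranes (7 µg/well) in buffer with 100 mM NaCl, 5 mM MgCl2, 1 mM EDTA, 50 mM HEPES, 10 µM GDP, 100 µM DTT, 0.01% BSA. Incubation 45 min at 30 °C, then filtration and scintillation counting. Nonspecific binding with 20 µM GTPγS. IC50 converted to Ki by Cheng-Prusoff; triplicates.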

[12] = Biodistribution in cynomolgus monkey brain striatum assessed as standardized uptake value at 56 GBq/umol, iv after 1.5 mins; type: ADME, organism-based, Macaca fascicularis; conditions: in vivo, 0.025 h; procedure, shortened: as §1
[13] = Biodistribution in cynomolgus monkey brain striatum assessed as standardized uptake value at 56 GBq/umol, iv after 90 mins; type: ADME, organism-based, Macaca fascicularis; conditions: in vivo, 1.5 h; procedure, shortened: as §1
[14] = Biodistribution in cynomolgus monkey plasma assessed as unchanged drug level at 65 GBq/umol, iv after 45 mins; type: ADME, organism-based, Macaca fascicularis; conditions: read-out: Activity
Procedure, shortened: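 Venous blood (1 mL) taken 5, 15, 30 and 45 min after i.v. radioligand in anesthetized monkey. Plasma (0.5 mL) mixed with MeCN containing carrier standard and centrifuged at 2000 × g for 1 min. Supernatant counted, then analyzed by reverse-phase radio-HPLC with a MeCN/0.01 M H3PO4 gradient. Parent expressed as % of plasma radioactivity.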

[15] = test system: Pons; assay: Biodistribution in cynomolgus monkey brain pons assessed as standardized uptake value at 65 GBq/umol, iv after 24 mins; type: ADME, organism-based, Macaca fascicularis; conditions: in vivo, 0.4 h; procedure, shortened: as §1
[16] = Biodistribution in cynomolgus monkey brain striatum assessed as standardized uptake value at 65 GBq/umol, iv after 48 mins; type: ADME, organism-based, Macaca fascicularis; conditions: in vivo, 0.8 h; procedure, shortened: as §1

| IC50 [9] | Ki [9] | IC50 [11] | Ki [11] | Compound | further results |
| --- | --- | --- | --- | --- | --- |
| – | – | – | – | N#[11C]c1ccc(S(=O)(=O)/N=C(\N)N2CC(c3ccccc3)C(c3ccc(Cl)cc3)=N2)cc1 (racemic) | Drug uptake [1]: 175%; Drug uptake [2]: 124%; Drug uptake [3]: 150%; Drug uptake [4]: 85%; Drug uptake [5]: 220%; Drug uptake [6]: 180% |
| 2.8 nM | 0.5 nM | > 33 µM | > 5 µM | N#Cc1ccc(S(=O)(=O)/N=C(\N)N2C[C@H](c3ccccc3)C(c3ccc(Cl)cc3)=N2)cc1 | Ki [7]: > 10 µM; Ki [8]: > 7.71 µM; Ki [10]: > 10 µM |
| 104 nM | 17.4 nM | > 33 µM | > 5 µM | N/C(=N\S(=O)(=O)c1ccc(I)cc1)N1C[C@@H](c2ccccc2)C(c2ccc(Cl)cc2)=N1 | – |
| – | – | – | – | N#[11C]c1ccc(S(=O)(=O)/N=C(\N)N2C[C@@H](c3ccccc3)C(c3ccc(Cl)cc3)=N2)cc1 | Drug uptake [12]: 280%; Drug uptake [13]: 95% |
| 100 nM | 16.9 nM | > 33 µM | > 5 µM | N#Cc1ccc(S(=O)(=O)/N=C(\N)N2C[C@@H](c3ccccc3)C(c3ccc(Cl)cc3)=N2)cc1 | – |
| 1.9 nM | 0.3 nM | > 33 µM | > 5 µM | N/C(=N\S(=O)(=O)c1ccc(I)cc1)N1C[C@H](c2ccccc2)C(c2ccc(Cl)cc2)=N1 | – |
| – | – | – | – | N#[11C]c1ccc(S(=O)(=O)/N=C(\N)N2C[C@H](c3ccccc3)C(c3ccc(Cl)cc3)=N2)cc1 | remaining at 0.75 h [14]: 50%; Drug uptake [15]: 125%; Drug uptake [16]: 200% |
